Type in all cases: cell-based
The target in experiment [1] is T1, Sodium channel protein type 5 subunit alpha (Homo sapiens, UniProt Q14524). Description: Inhibition of human Nav1.5 expressed in HEK293 cells assessed as inward peak current by ion-works quattro patch clamp electrophysiology method. An outline of the steps:
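Stable HEK293 line expressing human NaV1.5, recorded by population patch clamp on the IonWorks Quattro.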
(Patch clamp records ionic current or voltage across a cell membrane.)

Experiment [2] has as its target T2, Sodium channel protein type 9 subunit alpha (Homo sapiens, UniProt Q15858). The experiment is described as follows: Inhibition of human Nav1.7 expressed in HEK293 cells assessed as inward peak current by ion-works quattro patch clamp electrophysiology method.
The target in experiment [3] is T2, Sodium channel protein type 9 subunit alpha. The experiment is described as follows: Inhibition of human Nav1.7 expressed in HEK293 cells by whole cell patch clamp electrophysiology method.
Experiment [4] concerns the target T1, Sodium channel protein type 5 subunit alpha. The experiment is described as follows: Inhibition of human Nav1.5 expressed in HEK293 cells by whole cell patch clamp electrophysiology method. An outline of the steps: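 Stable HEK293 line expressing human NaV1.5, recorded on the PatchXpress 7000A. Percent inhibition versus concentration was pooled from at least 10 cells, with two to three points per concentration. The pooled set was fitted with a four-parameter Hill equation to give a single IC50 curve.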

The structures appear in SMILES notation. Positions of bridges follow the written chain, without caps; N, C: chain ends. Residues, ends and D or L forms follow the SMILES beside them. Bounds are passed on as bounds.

By IC50 is commonly meant the concentration at which inhibition is half-maximal.

T1 sequence (Q14524 whole entry): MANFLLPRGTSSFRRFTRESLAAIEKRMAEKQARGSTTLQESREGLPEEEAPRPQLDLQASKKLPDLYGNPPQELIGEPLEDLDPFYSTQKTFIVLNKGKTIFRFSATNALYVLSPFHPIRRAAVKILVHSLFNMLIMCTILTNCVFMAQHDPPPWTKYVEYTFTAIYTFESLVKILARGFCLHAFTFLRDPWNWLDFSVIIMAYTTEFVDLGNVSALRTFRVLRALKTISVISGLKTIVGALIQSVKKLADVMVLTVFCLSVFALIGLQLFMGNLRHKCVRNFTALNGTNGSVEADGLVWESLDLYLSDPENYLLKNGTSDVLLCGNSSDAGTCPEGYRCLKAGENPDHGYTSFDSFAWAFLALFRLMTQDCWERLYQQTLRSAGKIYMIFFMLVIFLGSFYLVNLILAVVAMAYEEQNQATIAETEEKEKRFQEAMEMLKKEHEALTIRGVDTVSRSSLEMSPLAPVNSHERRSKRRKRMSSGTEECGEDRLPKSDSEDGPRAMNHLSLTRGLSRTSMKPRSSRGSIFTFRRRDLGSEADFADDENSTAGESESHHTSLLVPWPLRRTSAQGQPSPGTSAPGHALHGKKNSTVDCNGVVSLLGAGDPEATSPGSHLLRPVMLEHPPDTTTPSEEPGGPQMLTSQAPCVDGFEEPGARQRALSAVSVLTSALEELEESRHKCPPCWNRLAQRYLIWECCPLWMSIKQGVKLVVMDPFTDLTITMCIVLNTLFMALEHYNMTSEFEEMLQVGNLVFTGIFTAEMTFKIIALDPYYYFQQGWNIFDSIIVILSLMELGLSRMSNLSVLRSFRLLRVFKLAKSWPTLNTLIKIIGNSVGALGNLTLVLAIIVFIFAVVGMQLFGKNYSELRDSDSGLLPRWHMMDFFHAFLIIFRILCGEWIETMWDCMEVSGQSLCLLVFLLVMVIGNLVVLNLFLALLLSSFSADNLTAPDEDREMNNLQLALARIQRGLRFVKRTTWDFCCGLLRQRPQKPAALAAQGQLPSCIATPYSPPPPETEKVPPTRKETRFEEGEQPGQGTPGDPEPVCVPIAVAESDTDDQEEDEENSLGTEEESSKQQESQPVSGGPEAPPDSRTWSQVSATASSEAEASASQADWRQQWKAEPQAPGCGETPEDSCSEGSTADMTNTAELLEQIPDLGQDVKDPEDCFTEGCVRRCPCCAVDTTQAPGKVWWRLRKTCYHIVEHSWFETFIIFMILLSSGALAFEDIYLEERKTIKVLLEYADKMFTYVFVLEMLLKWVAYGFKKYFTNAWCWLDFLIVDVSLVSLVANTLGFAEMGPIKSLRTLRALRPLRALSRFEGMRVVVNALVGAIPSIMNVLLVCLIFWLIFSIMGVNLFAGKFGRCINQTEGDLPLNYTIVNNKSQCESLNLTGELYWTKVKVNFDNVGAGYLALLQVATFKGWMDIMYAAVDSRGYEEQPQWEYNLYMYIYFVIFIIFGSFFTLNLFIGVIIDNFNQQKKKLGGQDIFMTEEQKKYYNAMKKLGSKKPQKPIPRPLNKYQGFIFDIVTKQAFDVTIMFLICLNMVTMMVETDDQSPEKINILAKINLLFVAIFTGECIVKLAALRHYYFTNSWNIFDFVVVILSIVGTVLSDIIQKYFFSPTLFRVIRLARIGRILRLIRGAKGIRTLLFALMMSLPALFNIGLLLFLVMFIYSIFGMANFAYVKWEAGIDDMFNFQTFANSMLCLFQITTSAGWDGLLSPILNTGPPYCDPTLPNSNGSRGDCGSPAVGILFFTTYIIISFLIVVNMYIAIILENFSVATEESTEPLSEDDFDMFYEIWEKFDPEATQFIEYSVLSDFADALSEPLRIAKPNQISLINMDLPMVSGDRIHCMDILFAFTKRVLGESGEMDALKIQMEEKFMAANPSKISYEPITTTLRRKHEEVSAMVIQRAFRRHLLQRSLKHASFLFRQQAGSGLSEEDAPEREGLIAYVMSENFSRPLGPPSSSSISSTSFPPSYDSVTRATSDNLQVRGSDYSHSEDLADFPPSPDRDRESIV
T2 sequence (Q15858 whole entry): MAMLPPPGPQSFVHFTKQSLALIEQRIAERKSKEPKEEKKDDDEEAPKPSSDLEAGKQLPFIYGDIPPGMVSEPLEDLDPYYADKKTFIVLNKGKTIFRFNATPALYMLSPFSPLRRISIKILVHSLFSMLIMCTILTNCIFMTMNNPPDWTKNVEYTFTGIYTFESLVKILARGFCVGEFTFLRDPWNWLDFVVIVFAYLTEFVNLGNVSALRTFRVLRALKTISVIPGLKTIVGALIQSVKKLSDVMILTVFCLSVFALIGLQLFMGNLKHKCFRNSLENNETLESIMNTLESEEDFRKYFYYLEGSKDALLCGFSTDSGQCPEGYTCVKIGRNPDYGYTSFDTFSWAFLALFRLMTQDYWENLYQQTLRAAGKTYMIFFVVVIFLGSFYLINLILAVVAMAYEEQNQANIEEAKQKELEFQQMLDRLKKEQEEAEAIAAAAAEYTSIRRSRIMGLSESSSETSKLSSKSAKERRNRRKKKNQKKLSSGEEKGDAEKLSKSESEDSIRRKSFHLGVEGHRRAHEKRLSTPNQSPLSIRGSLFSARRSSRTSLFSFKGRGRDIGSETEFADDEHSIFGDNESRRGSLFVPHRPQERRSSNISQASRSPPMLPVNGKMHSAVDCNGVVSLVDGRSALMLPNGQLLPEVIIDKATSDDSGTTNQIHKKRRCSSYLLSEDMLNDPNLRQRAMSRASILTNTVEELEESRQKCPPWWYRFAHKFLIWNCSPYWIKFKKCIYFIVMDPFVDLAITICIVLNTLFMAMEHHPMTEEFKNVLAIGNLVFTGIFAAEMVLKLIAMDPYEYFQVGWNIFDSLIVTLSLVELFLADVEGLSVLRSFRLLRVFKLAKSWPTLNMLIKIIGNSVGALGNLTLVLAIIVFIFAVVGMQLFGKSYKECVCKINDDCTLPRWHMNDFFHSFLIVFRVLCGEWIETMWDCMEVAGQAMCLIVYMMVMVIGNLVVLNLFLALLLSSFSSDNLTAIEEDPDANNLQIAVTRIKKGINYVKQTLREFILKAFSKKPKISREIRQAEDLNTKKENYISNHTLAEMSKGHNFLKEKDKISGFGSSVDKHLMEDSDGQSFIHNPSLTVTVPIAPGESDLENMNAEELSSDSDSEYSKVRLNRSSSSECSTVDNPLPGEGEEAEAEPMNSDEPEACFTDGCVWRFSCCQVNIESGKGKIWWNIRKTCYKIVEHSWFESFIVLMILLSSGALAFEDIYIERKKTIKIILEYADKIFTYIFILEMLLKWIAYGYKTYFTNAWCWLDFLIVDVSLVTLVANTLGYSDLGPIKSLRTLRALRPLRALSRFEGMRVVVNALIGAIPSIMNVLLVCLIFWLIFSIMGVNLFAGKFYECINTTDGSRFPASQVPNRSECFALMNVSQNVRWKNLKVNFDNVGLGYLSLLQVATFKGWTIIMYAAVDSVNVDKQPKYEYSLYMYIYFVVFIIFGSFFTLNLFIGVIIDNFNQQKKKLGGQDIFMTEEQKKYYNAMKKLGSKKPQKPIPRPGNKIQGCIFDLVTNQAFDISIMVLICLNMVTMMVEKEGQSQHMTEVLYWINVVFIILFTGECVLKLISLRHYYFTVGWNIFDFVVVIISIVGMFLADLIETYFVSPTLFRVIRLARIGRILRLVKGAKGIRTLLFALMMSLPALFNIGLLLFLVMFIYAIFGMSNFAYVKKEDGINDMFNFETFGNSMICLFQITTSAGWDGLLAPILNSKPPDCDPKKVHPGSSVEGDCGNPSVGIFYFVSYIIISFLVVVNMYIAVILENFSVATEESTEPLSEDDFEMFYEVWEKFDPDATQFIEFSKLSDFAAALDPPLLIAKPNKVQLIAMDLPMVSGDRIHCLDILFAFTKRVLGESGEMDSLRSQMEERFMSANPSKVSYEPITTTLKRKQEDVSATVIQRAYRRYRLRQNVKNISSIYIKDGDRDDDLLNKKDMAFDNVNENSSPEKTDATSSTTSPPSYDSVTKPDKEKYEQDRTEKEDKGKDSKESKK

For `CSCC[C@@H]1NC(=O)[C@H](Cc2ccccc2)NC(=O)CNC(=O)[C@H](CC(C)C)NC(=O)[C@@H](NC(=O)[C@@H](N)CC(=O)O)CSSC[C@@H]2NC(=O)[C@@H]3CSSC[C@@H](C(=O)N[C@@H](CCCCN)C(=O)N[C@@H](Cc4ccc(O)cc4)C(=O)N[C@H](C(=O)N[C@@H](Cc4ccccc4)C(N)=O)C(C)C)NC(=O)[C@H](Cc4c[nH]c5ccccc45)NC(=O)[C@H](CCCCN)NC(=O)[C@H](Cc4c[nH]cn4)NC(=O)[C@H]([C@@H](C)O)NC(=O)[C@H](CCCNC(=N)N)NC(=O)[C@H](CO)NC(=O)[C@H](CSSC[C@H](NC(=O)[C@H](CCCCN)NC(=O)[C@H](CCCNC(=N)N)NC1=O)C(=O)N[C@@H](Cc1cccc4ccccc14)C(=O)N1CCC[C@H]1C(=O)N[C@@H](CC(=O)O)C(=O)N[C@@H](CC(N)=O)C(=O)N[C@@H](CC(=O)O)C(=O)N[C@@H](CCCCN)C(=O)N3)NC(=O)[C@H](C(C)C)NC(=O)[C@H](CC(C)C)NC(=O)[C@H](CC(N)=O)NC(=O)[C@@H]1CCCN1C(=O)[C@H](CCCNC(=N)N)NC2=O`, the results for the IC50 in experiment [1], in experiment [2] and in experiment [3] were over 5 µM, 160 nM and 6 nM, respectively.

Turning to `CC[C@H](C)[C@@H]1NC(=O)[C@@H]2CSSC[C@@H]3NC(=O)[C@H](C(C)C)NC(=O)[C@H](CC(C)C)NC(=O)[C@H](CC(N)=O)NC(=O)[C@@H]4CCCN4C(=O)[C@H](CCCNC(=N)N)NC(=O)[C@H](CSSC[C@H](NC(=O)[C@@H](N)CC(=O)O)C(=O)N[C@@H](CC(C)C)C(=O)N[C@@H](C)C(=O)N[C@@H](Cc4ccccc4)C(=O)N[C@@H](CCSC)C(=O)N[C@@H](CCCNC(=N)N)C(=O)N[C@@H](CCCCN)C(=O)N2)NC(=O)[C@H](CSSC[C@@H](C(=O)N[C@@H](CCCCN)C(=O)N[C@@H](Cc2ccc(O)cc2)C(=O)N[C@H](C(=O)N[C@@H](Cc2ccccc2)C(N)=O)C(C)C)NC(=O)[C@H](Cc2c[nH]c4ccccc24)NC(=O)[C@H](CCCCN)NC(=O)[C@H](Cc2cnc[nH]2)NC(=O)[C@H]([C@@H](C)O)NC(=O)[C@H](CCCNC(=N)N)NC(=O)[C@H](CO)NC3=O)NC(=O)[C@H](CCCCN)NC(=O)[C@H](CC(=O)O)NC(=O)[C@H](CC(N)=O)NC(=O)[C@H](CC(=O)O)NC(=O)[C@@H]2CCCN2C1=O` (H-DCLAFMRKCIPDNDKCCRPNLVCSRTHKWCKYVF-NH2; disulfide 2-17, 9-23, 16-30), the IC50 is over 10 µM in experiment [4] and 27 nM in experiment [3].

For the compound `CC[C@H](C)[C@@H]1NC(=O)[C@@H]2CSSC[C@@H]3NC(=O)[C@H](C(C)C)NC(=O)[C@H](CC(C)C)NC(=O)[C@H](CC(N)=O)NC(=O)[C@@H]4CCCN4C(=O)[C@H](CCCNC(=N)N)NC(=O)[C@H](CSSC[C@H](NC(=O)[C@@H](N)CC(=O)O)C(=O)N[C@@H](CC(C)C)C(=O)NCC(=O)N[C@@H](Cc4ccccc4)C(=O)N[C@@H](CCSC)C(=O)N[C@@H](CCCNC(=N)N)C(=O)N[C@@H](CCCCN)C(=O)N2)NC(=O)[C@H](CSSC[C@@H](C(=O)N[C@@H](CCCCN)C(=O)N[C@@H](Cc2c[nH]c4ccccc24)C(=O)N[C@H](C(=O)N[C@@H](Cc2ccccc2)C(N)=O)C(C)C)NC(=O)[C@H](Cc2c[nH]c4ccccc24)NC(=O)[C@H](CCCCN)NC(=O)[C@H](Cc2c[nH]cn2)NC(=O)[C@H]([C@@H](C)O)NC(=O)[C@H](CCCNC(=N)N)NC(=O)[C@H](CO)NC3=O)NC(=O)[C@H](CCCCN)NC(=O)[C@H](CC(=O)O)NC(=O)[C@H](CC(N)=O)NC(=O)[C@H](CC(=O)O)NC(=O)[C@@H]2CCCN2C1=O` (H-DCLGFMRKCIPDNDKCCRPNLVCSRTHKWCKWVF-NH2; disulfide 2-17, 9-23, 16-30), the IC50 is over 5 µM in experiment [1] and 12 nM in experiment [3].

The record behind these values is ChEMBL document CHEMBL3797186, “Single Residue Substitutions That Confer Voltage-Gated Sodium Ion Channel Subtype Selectivity in the NaV1.7 Inhibitory Peptide GpTx-1” (J Med Chem, 2016).
